Data taken from ChEMBL document CHEMBL1156144, “Biaryl ethers as novel non-nucleoside reverse transcriptase inhibitors with improved potency against key mutant viruses” (J Med Chem, 2009).

What was measured:
[1] = tested on: Human immunodeficiency virus; experiment: Antiviral activity against HIV with reverse transcriptase K103N/G190A double mutant assessed as inhibition of viral replication; type: functional, organism-based; conditions: Human immunodeficiency virus 1
[2] = Inhibition of RNA-dependent DNA polymerase activity of wild type HIV reverse transcriptase assessed as BrdU incorporation by standard ECL assay; set-up: species or system Human immunodeficiency virus
Method in brief: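 Purified recombinant wild-type RT polymerase activity was measured using a 500-nt heteropolymeric RNA template and a biotinylated DNA primer. BrdU incorporation was detected with a ruthenylated anti-BrdU antibody by electrochemiluminescence. Ki is the geometric mean of at least two determinations, each within 25% of the mean.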

[3] = Oral bioavailability in Beagle dog at 1 mg/kg; type: ADME, organism-based, Canis lupus familiaris; conditions: in vivo
[4] = tested on: Human immunodeficiency virus; experiment: Antiviral activity against HIV with reverse transcriptase K103N/Y181C double mutant assessed as inhibition of viral replication relative to wild type; type: functional
[5] = tested on: Human immunodeficiency virus; experiment: Antiviral activity against HIV with reverse transcriptase Y181C mutant assessed as inhibition of viral replication relative to wild type; type: functional
[6] = tested on: Human immunodeficiency virus; experiment: Antiviral activity against wild type HIV H9-3B infected in human MT2 cells assessed as inhibition of viral replication measuring p24 level after 3 days in presence of 10% fetal bovine serum; type: functional; conditions: Human immunodeficiency virus 1, MT2, Serum; read-out: CIC95
Method in brief: (§1)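 Multiple-cycle spread assay in MT2 cells with wild-type H9IIIB virus. Cells were infected overnight at moi ≈ 0.01 without compound, washed, then cultured 3 days across varying compound concentrations in RPMI 1640 with 10% FBS or 50% NHS. p24 was measured in supernatants. CIC95 is the lowest concentration inhibiting replication ≥95%, as the geometric mean of ≥2 determinations.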

Rhesus monkey = experiment: AUC in rhesus monkey at 5 mg/kg, po; type: ADME, organism-based, Macaca mulatta, Plasma; set-up: dose 5 mg/kg, route oral; conditions: in vivo
[7] = tested on: Human immunodeficiency virus; experiment: Antiviral activity against HIV with reverse transcriptase K103N mutant assessed as inhibition of viral replication; type: functional, organism-based; conditions: Human immunodeficiency virus 1
Rattus norvegicus = experiment: AUC in Sprague-Dawley rat at 10 mg/kg, po; type: ADME, organism-based, Plasma; set-up: dose 10 mg/kg, route oral; conditions: in vivo
[8] = tested on: Human immunodeficiency virus; experiment: Antiviral activity against wild type HIV H9-3B infected in human MT2 cells assessed as inhibition of viral replication measuring p24 level after 3 days in presence of 50% normal human serum; type: functional; conditions: Human immunodeficiency virus 1, H9-3B, 72 h, read-out: CIC95; method in brief: as §1
[9] = Volume of distribution in Sprague-Dawley rat at 2 mg/kg, iv; type: ADME, organism-based; set-up: dose 2 mg/kg, route intravenous; conditions: in vivo
[10] = tested on: Human immunodeficiency virus; experiment: Antiviral activity against HIV with reverse transcriptase Y181C mutant infected in human MT2 cells assessed as inhibition of viral replication measuring p24 level after 3 days in presence of 10% fetal bovine serum; type: functional; conditions: Human immunodeficiency virus 1, MT2, Serum, 72 h; read-out: CIC95
Method in brief: (§2)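 Multiple-cycle replication (Spread) assay in MT2 cells with H9IIIB-background mutant virus. Cells were infected overnight at moi ≈ 0.01 without compound, washed, then cultured 3 days across a range of compound concentrations in medium with 10% FBS. p24 was measured in supernatants. CIC95 is the lowest concentration inhibiting replication by ≥95%, reported as the geometric mean of ≥2 determinations.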

[11] = Half life in Beagle dog at 0.5 mg/kg, iv; type: ADME, organism-based, Canis lupus familiaris; set-up: dose 0.5 mg/kg, route intravenous; conditions: in vivo
[12] = tested on: Human immunodeficiency virus; experiment: Antiviral activity against HIV with reverse transcriptase Y188L mutant assessed as inhibition of viral replication relative to wild type; type: functional
[13] = tested on: Human immunodeficiency virus; experiment: Antiviral activity against HIV with reverse transcriptase V106A/G190A/F227L mutant assessed as inhibition of viral replication; type: functional, organism-based; conditions: Human immunodeficiency virus 1
[14] = tested on: Human immunodeficiency virus; experiment: Antiviral activity against HIV with reverse transcriptase L100I mutant assessed as inhibition of viral replication relative to wild type; type: functional
[15] = tested on: Human immunodeficiency virus; experiment: Antiviral activity against HIV with reverse transcriptase K101E/G190A double mutant assessed as inhibition of viral replication relative to wild type; type: functional
Canis familiaris = experiment: AUC in Beagle dog at 1 mg/kg, po; type: ADME, organism-based, Canis lupus familiaris, Plasma; set-up: dose 1 mg/kg, route oral; conditions: in vivo
[16] = tested on: Human immunodeficiency virus; experiment: Antiviral activity against HIV with reverse transcriptase CNDO mutant assessed as inhibition of viral replication; type: functional, organism-based; conditions: Human immunodeficiency virus 1
[17] = tested on: Human immunodeficiency virus; experiment: Antiviral activity against HIV with reverse transcriptase G190A mutant assessed as inhibition of viral replication relative to wild type; type: functional
[18] = tested on: Human immunodeficiency virus; experiment: Antiviral activity against HIV with reverse transcriptase K103N/G190A double mutant assessed as inhibition of viral replication relative to wild type; type: functional
[19] = tested on: Human immunodeficiency virus; experiment: Antiviral activity against HIV with reverse transcriptase L100I/K103N double mutant assessed as inhibition of viral replication relative to wild type; type: functional
[20] = tested on: Human immunodeficiency virus; experiment: Antiviral activity against HIV with reverse transcriptase K103N mutant infected in human MT2 cells assessed as inhibition of viral replication measuring p24 level after 3 days in presence of 10% fetal bovine serum; type: functional; conditions: Human immunodeficiency virus 1, MT2, Serum, 72 h; read-out: CIC95; method in brief: as §2
[21] = Half life in Sprague-Dawley rat at 2 mg/kg, iv; type: ADME, organism-based; set-up: dose 2 mg/kg, route intravenous; conditions: in vivo
[22] = tested on: Human immunodeficiency virus; experiment: Antiviral activity against HIV with reverse transcriptase CNDO mutant assessed as inhibition of viral replication relative to wild type; type: functional
[23] = tested on: Human immunodeficiency virus; experiment: Antiviral activity against HIV with reverse transcriptase K101E/Y181C/G190A mutant assessed as inhibition of viral replication relative to wild type; type: functional
[24] = tested on: Human immunodeficiency virus; experiment: Antiviral activity against HIV with reverse transcriptase G190S mutant assessed as inhibition of viral replication; type: functional, organism-based; conditions: Human immunodeficiency virus 1
[25] = tested on: Human immunodeficiency virus; experiment: Antiviral activity against HIV with reverse transcriptase G190A mutant assessed as inhibition of viral replication; type: functional, organism-based; conditions: Human immunodeficiency virus 1
[26] = tested on: Human immunodeficiency virus; experiment: Antiviral activity against HIV with reverse transcriptase Y181C/G190A double mutant assessed as inhibition of viral replication relative to wild type; type: functional
[27] = tested on: Human immunodeficiency virus; experiment: Antiviral activity against HIV with reverse transcriptase Y188L mutant assessed as inhibition of viral replication; type: functional, organism-based; conditions: Human immunodeficiency virus 1
[28] = Volume of distribution in rhesus monkey at 1 mg/kg, iv; type: ADME, organism-based, Macaca mulatta; set-up: dose 1 mg/kg, route intravenous; conditions: in vivo
[29] = tested on: Human immunodeficiency virus; experiment: Antiviral activity against HIV with reverse transcriptase K101E/Y181C/G190A mutant assessed as inhibition of viral replication; type: functional, organism-based; conditions: Human immunodeficiency virus 1
[30] = tested on: Human immunodeficiency virus; experiment: Antiviral activity against HIV with reverse transcriptase K103N/Y181C double mutant infected in human MT2 cells assessed as inhibition of viral replication measuring p24 level after 3 days in presence of 10% fetal bovine serum; type: functional; conditions: Human immunodeficiency virus 1, MT2, Serum, 72 h; read-out: CIC95; method in brief: as §2
[31] = Volume of distribution in Beagle dog at 0.5 mg/kg, iv; type: ADME, organism-based, Canis lupus familiaris; set-up: dose 0.5 mg/kg, route intravenous; conditions: in vivo
[32] = Half life in rhesus monkey at 1 mg/kg, iv; type: ADME, organism-based, Macaca mulatta; set-up: dose 1 mg/kg, route intravenous; conditions: in vivo
[33] = Clearance in Beagle dog at 0.5 mg/kg, iv; type: ADME, organism-based, Canis lupus familiaris; set-up: dose 0.5 mg/kg, route intravenous; conditions: in vivo
[34] = Clearance in Sprague-Dawley rat at 2 mg/kg, iv; type: ADME, organism-based; set-up: dose 2 mg/kg, route intravenous; conditions: in vivo
[35] = tested on: Human immunodeficiency virus; experiment: Antiviral activity against HIV with reverse transcriptase K103N/Y181C/G190A mutant assessed as inhibition of viral replication; type: functional, organism-based; conditions: Human immunodeficiency virus 1
[36] = tested on: Human immunodeficiency virus; experiment: Antiviral activity against HIV with reverse transcriptase G190S mutant assessed as inhibition of viral replication relative to wild type; type: functional
[37] = Clearance in rhesus monkey at 1 mg/kg, iv; type: ADME, organism-based, Macaca mulatta; set-up: dose 1 mg/kg, route intravenous; conditions: in vivo
[38] = Oral bioavailability in rhesus monkey at 5 mg/kg; conditions: in vivo
[39] = tested on: Human immunodeficiency virus; experiment: Antiviral activity against HIV with reverse transcriptase MDRC4 mutant assessed as inhibition of viral replication; type: functional, organism-based; conditions: Human immunodeficiency virus 1
[40] = tested on: Human immunodeficiency virus; experiment: Antiviral activity against HIV with reverse transcriptase K103N/Y181C/G190A mutant assessed as inhibition of viral replication relative to wild type; type: functional
[41] = tested on: Human immunodeficiency virus; experiment: Antiviral activity against HIV with reverse transcriptase K103N/Y181C double mutant assessed as inhibition of viral replication; type: functional, organism-based; conditions: Human immunodeficiency virus 1
[42] = tested on: Human immunodeficiency virus; experiment: Antiviral activity against HIV with reverse transcriptase K103N/P225H double mutant assessed as inhibition of viral replication; type: functional, organism-based; conditions: Human immunodeficiency virus 1
[43] = tested on: Human immunodeficiency virus; experiment: Antiviral activity against HIV with reverse transcriptase V106A/G190A/F227L mutant assessed as inhibition of viral replication relative to wild type; type: functional
[44] = tested on: Human immunodeficiency virus; experiment: Antiviral activity against HIV with reverse transcriptase L100I mutant assessed as inhibition of viral replication; type: functional, organism-based; conditions: Human immunodeficiency virus 1
[45] = tested on: Human immunodeficiency virus; experiment: Antiviral activity against HIV with reverse transcriptase L100I/K103N double mutant assessed as inhibition of viral replication; type: functional, organism-based; conditions: Human immunodeficiency virus 1
[46] = tested on: Human immunodeficiency virus; experiment: Antiviral activity against HIV with reverse transcriptase Y181C/G190A double mutant assessed as inhibition of viral replication; type: functional, organism-based; conditions: Human immunodeficiency virus 1
[47] = tested on: Human immunodeficiency virus; experiment: Antiviral activity against HIV with reverse transcriptase K103N/P225H double mutant assessed as inhibition of viral replication relative to wild type; type: functional
[48] = tested on: Human immunodeficiency virus; experiment: Antiviral activity against HIV with reverse transcriptase MDRC4 mutant assessed as inhibition of viral replication relative to wild type; type: functional
[49] = tested on: Human immunodeficiency virus; experiment: Antiviral activity against HIV with reverse transcriptase K103N mutant assessed as inhibition of viral replication relative to wild type; type: functional
[50] = tested on: Human immunodeficiency virus; experiment: Antiviral activity against HIV with reverse transcriptase Y181C mutant assessed as inhibition of viral replication; type: functional, organism-based; conditions: Human immunodeficiency virus 1
[51] = tested on: Human immunodeficiency virus; experiment: Antiviral activity against HIV with reverse transcriptase K101E/G190A double mutant assessed as inhibition of viral replication; type: functional, organism-based; conditions: Human immunodeficiency virus 1

N#Cc1cc(Cl)cc(Oc2cc(OCc3n[nH]c4nc(N)ccc34)ccc2Cl)c1
IC50 [1]: 0.0072 µM
Ki [2]: 0.0002 µM
bioavailability [3]: 47%
fold change (FC) [4]: 55.5
fold change (FC) [5]: 3.43
IC95 [6]: 0.005 µM
AUC (Rhesus monkey): 0.3 µM
IC50 [7]: 0.0026 µM
AUC (Rattus norvegicus): 23 µM
IC95 [8]: 0.026 µM
Vd [9]: 2 L/kg
IC95 [10]: 0.027 µM
half-life [11]: 3.9 h
fold change (FC) [12]: 629.07
IC50 [13]: > 1 µM
fold change (FC) [14]: 0.93
fold change (FC) [15]: 4.93
AUC (Canis familiaris): 31 µM
IC50 [16]: 0.0014 µM
fold change (FC) [17]: 2.07
fold change (FC) [18]: 5.14
fold change (FC) [19]: 24.86
IC95 [20]: 0.011 µM
half-life [21]: 3.5 h
fold change (FC) [22]: 1
fold change (FC) [23]: 21.07
IC50 [24]: 0.0123 µM
IC50 [25]: 0.0029 µM
fold change (FC) [26]: 8.29
IC50 [27]: 0.881 µM
Vd [28]: 1.9 L/kg
IC50 [29]: 0.0295 µM
IC95 [30]: 0.101 µM
Vd [31]: 1.7 L/kg
half-life [32]: 2.1 h
clearance [33]: 5.8 mL/min/kg
clearance [34]: 9 mL/min/kg
IC50 [35]: 0.111 µM
fold change (FC) [36]: 8.79
clearance [37]: 16 mL/min/kg
bioavailability [38]: 1%
IC50 [39]: 0.009 µM
fold change (FC) [40]: 78.93
IC50 [41]: 0.0777 µM
IC50 [42]: 0.0022 µM
fold change (FC) [43]: >714
IC50 [44]: 0.0013 µM
IC50 [45]: 0.0348 µM
IC50 [46]: 0.0116 µM
fold change (FC) [47]: 1.57
fold change (FC) [48]: 6.43
fold change (FC) [49]: 1.86
IC50 [50]: 0.0048 µM
IC50 [51]: 0.0069 µM
